TRPC4 agonist: activators of mouse TRPC4 channel. Q9QUQ5. HEK293 TRPC4beta/mu-opioid, Fluo4 calcium fluorescence; hits give high values. B-score at 10 µM. hit rate 0.49% among 310,000;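 active = B-score above 5 SD of library B-scores, and initial fluorescence ratio not above library mean plus 5 SD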;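 also: positive B-score marks a calcium rise read as TRPC4 activation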
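Assay system: HEK293 stable line with TRPC4beta plus mu-opioid receptor. Times: dye 45 min RT, read 110 s. Measured by: kinetic Fluo4 calcium fluorescence. Measure: B score of integrated ratio. Controls: assay buffer as low control, maximal DAMGO as high control.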
TRPC4 PAM: allosterically enhances the mouse TRPC4 cation channel. HEK293 TRPC4beta/mu-opioid, DAMGO EC20, Fluo-4 Ca2+ flux; hits give high values. hit rate 0.42% among 310,000. B-score at 10 µM. AID 2227. Q9QUQ5;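 active = B-score of calcium response area above 5 SD of library B-scores, with initial fluorescence ratio within 5 SD of library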
TRPC6 inh: inhibitors of mouse TRPC6 channel; HEK293-TRPC6, membrane potential dye, ACh-evoked depolarization; hits give low values; B-score at 10 µM; AID 2553; Q61143; hit rate 1.1% among 310,000;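 active = B-score under library mean minus 3 SD, initial fluorescence not abnormally high, positive integrated signal ratio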;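 also: B-score derived from integrated fluorescence ratio over the kinetic read; more negative B-score means stronger inhibition of depolarization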
TRPC6 activator: mouse TRPC6 channel activation; Q61143; HEK293-TRPC6 membrane potential dye fluorescence; hits give high values; B-score at 10 µM; hit rate 0.13% among 310,000; AID 2550;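 active = B-score of the integrated fluorescence ratio above library mean plus 3 SD, and starting fluorescence ratio within library mean plus 5 SD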;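 also: higher score means more depolarization so channel activation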
TRPC4 inh: TRPC4 (mouse) channel inhibition; Q9QUQ5; HEK293 TRPC4beta/mu-opioid, DAMGO-evoked Fluo4 calcium flux; hits give low values; B-score at 10 µM; hit rate 0.39% among 300,000;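 active = B-score over 3 SD under the library average, no early fluorescence shift, positive overall ratio signal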
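Test system – stable TRPC4beta/mu-opioid receptor HEK293 cells · Probe or stimulus – DAMGO, a submaximal dose followed by a maximal one · Dosing – one concentration per compound · Signal – Fluo4 calcium fluorescence by kinetic imaging, 5 s 1 Hz baseline · Evaluation – per-well B score of integrated baseline-normalized Fluo4 ratio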
TRPC4 spec 2: second check of whether TRPC6 inhibitors also affect mouse TRPC4; shares compounds with TRPC6 inh; HEK293 TRPC4/MOR, membrane potential dye fluorescence; channel activated by saturating DAMGO dose; inhibition, % at 10 µM; hit rate 42% among 920;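 active = compounds whose fluorescence signal differed from control wells by over 3 SD, either direction, in both duplicate plates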
TRPC4 spec: tests whether TRPC6 inhibitors also affect mouse TRPC4 | shares compounds with TRPC6 inh | HEK293 TRPC4/mu-opioid, membrane potential fluorescence | activity change, negative = inhibition, % at 10 µM | hit rate 61% among 920 | AID 2777;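 active = rise or fall in signal beyond 3 SD of buffer-only wells in both replicate plates, either sign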;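 also: integrated kinetic ratio of fluorescence range over baseline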
HEK293 MPD ctr 2-1: second counter-screen for TRPC6 inhibitors: parental HEK293 cells; AID 2779; hit rate 31% among 920; parental HEK293 membrane potential dye fluorescence; maximal acetylcholine challenge after compound addition; signal change vs control, % at 10 µM; shares compounds with TRPC6 inh;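 active = membrane potential signal moving either way by over 3 SD of the maximum-effect control, in both duplicate plates, meaning non-specific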
HEK293 MPD ctr-1: checks TRPC6 inhibitor effects in parental HEK293 cells; shares compounds with TRPC6 inh; parental HEK293 membrane potential dye fluorescence; membrane potential signal change, % at 10 µM; hit rate 60% among 920; AID 2780;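 active = membrane potential signal shifting up or down by more than 3 SD of buffer-only wells, on both duplicate plates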
HEK293 MPD ctr-2: parental HEK293 nonspecific activity of TRPC6 modulators; shares compounds with TRPC6 inh; membrane potential dye fluorescence; AID 488924; hit rate 51% among 2,400; membrane potential signal change, % at 10 µM;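 active = membrane potential signal moves up or down beyond 5 SD from buffer-only wells, on both duplicate plates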
HEK293 MPD ctr 2-2: second check of TRPC6 modulator effects in parental HEK293 cells | membrane potential dye fluorescence; after compound, maximal acetylcholine stimulation | hit rate 14% among 2,400 | inhibition, % at 10 µM | shares compounds with TRPC6 inh;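 active = membrane potential signal drops by more than 5 SD from the mean control signal, in both duplicate plates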
TRPC4 ctr mod: tests whether TRPC6 modulators also affect mouse TRPC4 | shares compounds with TRPC6 inh | AID 488927 | hit rate 69% among 2,400 | HEK293 TRPC4/mu-opioid, membrane potential fluorescence | percent change from control (negative = decrease, positive = increase), % at 10 µM;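 active = membrane potential signal moved up or down beyond 5 SD of buffer control wells, in both duplicate plates, actives on both sides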
TRPC4/MOR inh 2: second check of whether TRPC6 modulators also affect mouse TRPC4 | shares compounds with TRPC6 inh | HEK293 TRPC4/mu-opioid, membrane potential dye fluorescence; stimulated with maximal-effect DAMGO | inhibition, % at 10 µM | hit rate 55% among 2,400;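 active = drop in membrane potential signal beyond 5 SD of the control wells in both duplicate plates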;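 also: TRPC4 counter screen for TRPC6 hits run under conditions tuned for TRPC6 not TRPC4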
TRPC6 inh conf: mouse TRPC6 inhibitor confirmation; HEK293-TRPC6, membrane potential dye, ACh-evoked depolarization; inhibition, % at 10 µM; hit rate 43% among 3,300; AID 488960; shares compounds with TRPC6 inh;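 active = fluorescence ratio falls more than 5 SD below the full-stimulation control mean, in both duplicate runs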;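 also: integrated fluorescence ratio of peak minus minimum over baseline after agonist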
TRPC6 act conf: confirmation of mouse TRPC6 activators. hit rate 11% among 2,800. AID 488961. shares compounds with TRPC6 inh. activation, % at 10 µM. HEK293-TRPC6 membrane potential dye fluorescence, FDSS;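 active = ratio signal rise beyond 5 SD above unstimulated control wells' mean, seen in both duplicate runs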
Each line names hits and unclear results; the compound was inactive in the other large screens (follow-up assays come after a bar, where shown). Compounds with a hit are over-represented: about 2.3% of the library has one in this group of screens.

CC1CN(c2oc(-c3ccccc3Cl)nc2C#N)CC(C)O1 (centres undefined)	none
COc1ccccc1CNC(=O)COC(=O)C1CCN(S(=O)(=O)c2ccccc2)CC1	none
O=C1c2ccccc2C(=O)c2c(NCCCN(CCO)CCO)cccc21	TRPC6 inh -13 | HEK293 MPD ctr-2 -304% | HEK293 MPD ctr 2-2 90% | TRPC4 ctr mod -49% | TRPC4/MOR inh 2 80% | TRPC6 inh conf 76% | TRPC6 act conf inactive
Cc1c(C(=O)OC(C)CCN(C)C)oc2ccccc12 (centres undefined)	TRPC6 inh -9.69 | TRPC4 spec 2 inactive | TRPC4 spec 7.3% | HEK293 MPD ctr 2-1 inactive | HEK293 MPD ctr-1 10.5% | TRPC6 inh conf inactive
Cc1nc(SCC(=O)Nc2nnc(C(C)C)s2)n[nH]1	none
CC(Nc1ccc(Cl)cc1)c1cc(Cl)ccc1O (centres undefined)	none
C1=C(c2ccco2)N2CCN=C2S1	none
O=[N+]([O-])c1ccc(C[n+]2cccc3ccccc32)cc1	none
COc1cc(F)ccc1S(=O)(=O)N1CCN(c2ccccc2)CC1	none
Cc1ccc(OCCCC(=O)Nc2nc3ccccc3[nH]2)cc1	TRPC6 inh -7.02 | HEK293 MPD ctr-2 inactive | HEK293 MPD ctr 2-2 inactive | TRPC4 ctr mod inactive | TRPC4/MOR inh 2 inactive | TRPC6 inh conf inactive | TRPC6 act conf inactive
NS(=O)(=O)c1ccc(NCc2ccccc2OCc2ccc(F)cc2)cc1	none
CCCCCCn1c2c(c(=N)c3c1CCC3)CCC2	TRPC6 inh -8.5 | TRPC4 spec 2 69% | TRPC4 spec -25% | HEK293 MPD ctr 2-1 -12% | HEK293 MPD ctr-1 -452% | TRPC6 inh conf 78% | TRPC6 act conf inactive
Cc1cc(N2CCN(C)CC2)nc(N2CCOCC2)n1	TRPC6 inh -5.7 | HEK293 MPD ctr-2 -246% | HEK293 MPD ctr 2-2 inactive | TRPC4 ctr mod -44% | TRPC4/MOR inh 2 31% | TRPC6 inh conf inactive | TRPC6 act conf inactive
CC(Sc1ccccc1)C(=O)NCCc1ccccc1 (centres undefined)	none
C[n+]1ccccc1COc1ccc(C(C)(C)C)cc1	TRPC6 inh -5.1 | HEK293 MPD ctr-2 inactive | HEK293 MPD ctr 2-2 inactive | TRPC4 ctr mod inactive | TRPC4/MOR inh 2 inactive | TRPC6 inh conf inactive | TRPC6 act conf inactive
